TPT1 inh – blocks Candida albicans tRNA 2'-phosphotransferase; AID 1962; recombinant caTPT1, FP RNA substrate dephosphorylation; 0.81% of 300,000 active; inhibition, % at 5 µM;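 active = inhibition above the mean of all tested compounds plus 3 SD, set per screening campaign, cut at about 24% in these data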;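 note: plate controls were DMSO alone for no effect and ferristatin control at 100 nM for full effect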
Rpn11 block – blocks the human proteasome subunit Rpn11 | AID 588493 | O00487 | inhibition, % at 20 µM | 0.59% of 360,000 active | human 26S proteasome, Ub4-pepOG fluorescence polarization; 20S core pre-blocked with epoxomicin;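 active = inhibition at 20 µM, scaled to each plate's controls, above about 33%, limit read from the data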
Target sequence (O00487 whole entry, looked up): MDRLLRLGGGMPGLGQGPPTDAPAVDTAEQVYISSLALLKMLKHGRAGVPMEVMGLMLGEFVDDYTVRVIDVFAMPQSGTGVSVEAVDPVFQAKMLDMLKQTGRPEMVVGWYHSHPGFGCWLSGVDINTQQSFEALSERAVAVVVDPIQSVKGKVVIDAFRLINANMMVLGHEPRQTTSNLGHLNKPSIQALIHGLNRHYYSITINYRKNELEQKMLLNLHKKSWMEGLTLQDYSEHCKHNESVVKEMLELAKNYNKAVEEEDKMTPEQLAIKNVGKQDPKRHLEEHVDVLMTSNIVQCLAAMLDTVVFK
IDE cell activ – IDE (human) activation, cell-based; HEK cells, FAbeta-B cleavage, fluorescence polarization; 0% vehicle, 100% cell-free pure enzyme wells; activation, % at 5.96 µM; 0.073% of 340,000 active; AID 493087;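 active = activation above the mean of all tested compounds plus 3 SD, set per screening campaign, cut at about 17% in these data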
CSN inh – CSN deneddylation inhibition; Purified CSN, SCF-Nedd8-OG deneddylation, fluorescence polarization; inhibition, % at 12.5 µM; 0.38% of 360,000 active;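 active = pattern-corrected inhibition above about 35%, with an unprinted fluorescence ratio check between 0.5 and 1.5, limit read from the data, passing the limit was not always enough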;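 note: 0% = enzyme with substrate and 100% = substrate without enzyme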
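Schedule: reaction 90 min, room temperature / Assay system: HEK293T-derived human Csn5 enzyme / Input: Csn5 at 0.24 nM final / Measure: inhibition of Csn5 cleavage, % / Control set: substrate-only high control, full reaction low control / Technique: fluorescence polarization of the substrate / Buffer or medium: Tris/NaCl/DTT buffer, pH 7.5 / Reagent: SCFSkp2-Nedd8OG substrate at 10 nM final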
HNF4A DNA FP – change in binding of human HNF4 alpha to DNA. P41235. HNF4a-FITC DNA binding, fluorescence polarization, 1 h. activity change, % at 10 µM. 0.3% of 360,000 active. AID 1224865; in the data active = activity change above about 30%, passing the limit was not always enough
IDE inh – inhibits human insulin-degrading enzyme in HEK cells | P14735 | FAbetaB cleavage, fluorescence polarization | 0.41% of 320,000 active | inhibition, % at 5.59 µM;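 active = percent inhibition above the average of all tested compounds plus 3 SD, set per screening campaign, cut at about 16% in these data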;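 note: IDE supplied by intact live HEK cells; FP after avidin binding of uncleaved biotin substrate so inhibition keeps polarization high; 0% = DMSO wells and 100% = 60 µM reference IDE inhibitor Ii1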
caTPT1 confirm – confirmation of Candida albicans TPT1 inhibitors; shares compounds with TPT1 inh; recombinant caTPT1, fluorescence polarization, RNase T1 coupled; inhibition, % at 5 µM; 74% of 2,400 active;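 active = inhibition above the primary screen limit, the mean inhibition of all tested compounds plus 3 SD, cut at about 25% in these data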
RNase T1 counter – counter-screen for TPT1 inhibitors: inhibitors of Aspergillus oryzae RNase T1; inhibition, % at 5 µM; AID 2153; RNase T1 cleavage, fluorescence polarization, 1536-well; shares compounds with TPT1 inh; 83% of 2,400 active;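 active = inhibition above the solvent-only control well mean plus 3 SD, limit set per screening run, cut at about 23% in these data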;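 note: plate controls were DMSO wells with enzyme for no effect and wells without RNase T1 for full effect; inhibitors block cleavage so intact labeled substrate keeps polarization high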
Target sequence (P00651 whole entry, looked up): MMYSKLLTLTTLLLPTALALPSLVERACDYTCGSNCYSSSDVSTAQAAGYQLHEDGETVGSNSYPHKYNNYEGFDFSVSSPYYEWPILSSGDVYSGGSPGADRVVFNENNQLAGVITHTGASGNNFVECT
Starred values were filed as active, the others as inactive; · = no result shown. Sampled rows, rich in hits. Any-hit rate of the full collection: about 1.7%.

SMILES	TPT1 inh	Rpn11 block	IDE cell activ	CSN inh	HNF4A DNA FP	IDE inh	caTPT1 confirm	RNase T1 counter
O=S(=O)(Nc1nc2ccccc2nc1Nc1ccc2c(c1)OCCO2)c1cccs1	78*	·	6	51*	48*	-2	90*	96*
Cc1oc2cc3oc(=O)c(CCC(=O)NCCCn4ccnc4)c(C)c3cc2c1C	-3	0	-16	2	6	16	·	·
NC(=Nc1nc(-c2ccccn2)cc2ccccc12)c1ccccn1	·	0	7	0	2	·	·	·
COc1ccc(/C=C2\Oc3cc(OC(=O)N4CCOCC4)ccc3C2=O)c(OC)c1	111*	29	-16	44*	99*	2	44*	65*
CCn1c(/C=C/c2c(C)[nH]c3ccccc23)nc2ccccc2c1=O	38*	·	6	-1	22	-2	59*	71*
Cc1ccc2c(CN3CCN(c4ccccc4F)CC3)cc(=O)oc2c1	·	6	·	-3	1	·	·	·
Cc1ccc(CN2C(=O)C(CC(C)C)Nc3ncnc(N4CCCCC4)c32)cc1 (stereo not given)	·	-1	·	78*	8	·	·	·
Cc1cccc(N2CC(C(=O)Nc3nnc(SCCN4CCOCC4)s3)CC2=O)c1 (stereo not given)	11	22	3	-1	3	2	·	·
N#CC(C#N)=C/C=C(\Nc1ccc(Cl)cc1)c1ccc(Cl)cc1	70*	14	3	108	1	6	13	19
CN(C)c1ccc(C=c2c3cc([N+](=O)[O-])ccc3n3c2cc(-c2ccccc2)[n+]3C)cc1	·	30	-5	5	4	·	·	·
COc1cc(/C=C/c2sc3ccccc3[n+]2CCCS(=O)(=O)[O-])ccc1O	86*	·	-13	127	87*	10	97*	101*
CCOC(=O)[C@]12CCCC=C1N(CCc1ccc(OC)c(OC)c1)C(=O)[C@H](CC(=O)N1CCCCC1)C2	·	·	·	-4	-1	·	·	·
O=C(NN1C(=O)/C(=C/c2cccc(O)c2)SC1=S)c1ccccc1O	1	-3	5	-5	3	-1	·	·
Cn1nnnc1SCc1ccc(CSc2nnnn2C)cc1	55*	-4	-2	-4	1	8	3	5
COc1ccc(C2NC3=C(CCCC3)C(C#N)(C#N)C2(C#N)C#N)cc1 (stereo not given)	33*	·	·	·	·	7	34*	47*
COc1cc(OC)c(NS(=O)(=O)c2cc(C(=O)NCCCN3CCOCC3)ccc2C)cc1Cl	·	2	·	-1	1	·	·	·
CCn1c2ccccc2c2cc(NC(=O)c3ccc(=O)oc3)ccc21	63*	-13	·	20	23	0	34*	37*
O=C(NC1CCCCC1)C(c1ccc(C(F)(F)F)cc1)n1c(=O)c(-c2ccco2)nc2ccccc21 (stereo not given)	·	·	·	24	26	·	·	·
COc1ccc(NC(=O)CSc2ccc3c4c(cccc24)C(=O)c2ccccc2-3)cc1	26*	-57	-9	15	-21	2	28*	41*
COCCNC(=O)C1(C)CCN(C(=O)c2cc(C)nn2C(C)(C)C)C1 (stereo not given)	·	0	·	0	0	·	·	·
CCN1/C(=C/c2ccc3cc(C)ccc3[n+]2CC)Sc2ccc3sccc3c21	33*	147*	-40	162*	249	7	63*	66*
Cc1ccc(NC(=S)Nc2cccc3cnccc23)c(C)c1	1	-4	-5	11	1	1	·	·
Cc1nc2ccccc2n1/N=C/c1ccc([N+](=O)[O-])s1	28*	·	4	0	0	0	36*	59*
CC(C)NC(=O)c1cc(C2CCCCN2S(=O)(=O)c2ccc(F)cc2F)on1 (stereo not given)	·	0	·	-2	-1	·	·	·
COc1ccc(N=C2S/C(=C\c3ccc(N4CCOCC4)o3)C(=O)N2CCc2c[nH]c3ccccc23)cc1	131*	·	-21	122	132	7	141*	136*
SMILES	TPT1 inh	Rpn11 block	IDE cell activ	CSN inh	HNF4A DNA FP	IDE inh	caTPT1 confirm	RNase T1 counter
COc1ccccc1N1C(=O)C2C(C(=O)c3ccccc3)=NN(c3ccc(C)cc3)C2C1=O (stereo not given)	51*	-62	·	6	-23	9	65*	73*
COc1ccc(C2=Nc3ccccc3N(C(=O)c3cnccn3)C2C(=O)NC2CCCC2)cc1 (stereo not given)	·	·	·	-4	0	·	·	·
CCN1CCN(Cc2ccc(NC(=O)c3ccc(C)c(NC(=O)c4ccno4)c3)cc2C(F)(F)F)CC1	-1	-1	2	9	5	-3	·	·
c1ccc(C[C@H]2COc3c4ccccc4nn32)cc1	·	·	·	-1	-1	·	·	·
O=C(O)Cc1sc(NCCc2ccccc2)nc1-c1ccc(F)cc1	27*	14	1	32	6	6	2	8
Nc1c(/C=C2\C=Nc3ccccc32)c(=O)nc2sc(CC(=O)N3CCOCC3)nn12	5	15	5	4	4	3	·	·
Nc1cc2nsnc2cc1Br	-14	-48	1	39*	-30	2	·	·
COc1ccc(OCc2nn3c(-c4ccco4)nnc3s2)cc1	1	-3	-1	-1	-2	3	·	·
O=C1Nc2ccccc2Oc2cc([N+](=O)[O-])cc(Oc3ccccc3)c21	27*	·	-6	36*	17	7	46*	59*
O=C(Nc1ccc2c(c1)OCO2)c1cc(C2CCCCN2S(=O)(=O)c2ccccc2)on1 (stereo not given)	·	-1	·	-2	0	·	·	·
COCCCNC(=O)/C=C/c1ccc(Cl)cc1Cl	-4	1	0	-1	3	-1	·	·
CCC(=O)Nc1ccc(NC(=S)NC(=O)c2oc3ccccc3c2C)cc1	-4	-4	2	-11	2	1	·	·
CNc1ccc(Br)cc(C(=O)/C=C/c2cc(OC)ccc2OC)c1=O	66*	0	-9	16	-4	8	63*	76*
N#Cc1cc(N2CCCCC2)c([N+](=O)[O-])cc1C#N	-1	1	2	4	2	2	·	·
COc1ccc(N/C=C2/Sc3ccccc3NC2=O)cc1	-3	-6	2	-1	0	3	·	·

Screens deposited in PubChem BioAssay by several laboratories.
